Test results as given in ChEMBL document CHEMBL1149096 (J Med Chem, 2004).
pEC50, pIC50, pKi: −log10 of the molar value. Active and inactive are the calls of the source.

Biological target: Mu-type opioid receptor (Rattus norvegicus, UniProt P33535)
Experiment: Binding affinity at Opioid receptor mu 1 by displacement of [3H]DAMGO at 1.4 to 3.0 nM in rat brain membrane
Assay type: cell membranes
Details: not given
Method in brief: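 Rat brain membranes freshly homogenised in ice-cold 10 mM Tris-HCl pH 7.0, centrifuged twice at 30000g, then resuspended in 50 mM Tris-HCl pH 7.4. […] Nonspecific binding was defined with 20 µM levallorphan. Two experiments were pooled and fitted by logistic regression, with Ki = IC50/(1+[L]/Kd).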

Mu-type opioid receptor (Rattus norvegicus, UniProt P33535), sequence (P33535 whole entry): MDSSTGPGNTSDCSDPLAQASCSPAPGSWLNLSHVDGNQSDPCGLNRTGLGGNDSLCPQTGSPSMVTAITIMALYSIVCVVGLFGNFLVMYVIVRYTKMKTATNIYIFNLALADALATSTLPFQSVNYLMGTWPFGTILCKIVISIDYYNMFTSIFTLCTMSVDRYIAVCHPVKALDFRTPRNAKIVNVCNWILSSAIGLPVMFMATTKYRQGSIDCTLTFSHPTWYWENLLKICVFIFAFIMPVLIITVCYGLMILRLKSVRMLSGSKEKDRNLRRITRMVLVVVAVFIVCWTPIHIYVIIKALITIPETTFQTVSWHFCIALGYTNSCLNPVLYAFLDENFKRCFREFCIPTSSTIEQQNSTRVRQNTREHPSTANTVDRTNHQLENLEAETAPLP

| SMILES | pKi |
| --- | --- |
| COc1ccc2c3c1O[C@H]1c4ncc(-c5ccccc5)cc4C[C@@]4(O)[C@@H](C2)N(C)CC[C@]314 | 6.05 |

Biological target: T1, Kappa-type opioid receptor (Cavia porcellus, UniProt P41144)
Experiment: Apparent binding affinity of compound was determined by antagonism towards Opioid receptor kappa 1 in [35S]GTP-gamma-S, binding assay in guinea pig caudate
Assay type: functional
Details: not given

T1 sequence (P41144 whole entry): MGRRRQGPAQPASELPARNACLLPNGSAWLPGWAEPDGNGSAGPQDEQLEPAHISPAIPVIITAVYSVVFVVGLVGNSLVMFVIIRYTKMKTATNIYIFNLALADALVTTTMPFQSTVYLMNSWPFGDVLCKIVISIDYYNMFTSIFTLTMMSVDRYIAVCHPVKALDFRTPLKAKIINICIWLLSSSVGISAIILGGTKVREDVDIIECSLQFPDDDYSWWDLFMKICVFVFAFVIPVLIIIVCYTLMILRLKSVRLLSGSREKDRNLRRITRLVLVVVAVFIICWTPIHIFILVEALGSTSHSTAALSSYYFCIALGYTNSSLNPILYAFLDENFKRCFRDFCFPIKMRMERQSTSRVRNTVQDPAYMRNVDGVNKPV

| SMILES | pKi |
| --- | --- |
| CN1CC[C@]23c4c5ccc(O)c4O[C@H]2c2ncccc2C[C@@]3(O)[C@H]1C5 | < 6.00 |
| CN1CC[C@]23c4c5ccc(O)c4O[C@H]2c2ncc(-c4ccccc4)cc2C[C@H]3[C@H]1C5 | < 6.00 |
| CN1CC[C@]23c4c5ccc(O)c4O[C@H]2c2ncccc2C[C@H]3[C@H]1C5 | < 6.00 |
| CN1CC[C@]23c4c5ccc(O)c4O[C@H]2c2ncc(-c4ccccc4)cc2C[C@@]3(O)[C@H]1C5 | < 6.00 |

Organism: Mus musculus
Experiment: Antinociceptive effect was determined by the ability to exhibit 80% reduction of naloxone induced sensitivity; Yes
Assay type: functional, organism-based
Details: not given

| SMILES | Activity |
| --- | --- |
| CN1CC[C@]23c4c5ccc(O)c4O[C@H]2c2ncccc2C[C@@]3(O)[C@H]1C5 | Active |
| CN1CC[C@]23c4c5ccc(O)c4O[C@H]2c2ncc(-c4ccccc4)cc2C[C@H]3[C@H]1C5 | Active |

Biological target: T2, Mu-type opioid receptor (Cavia porcellus, UniProt P97266)
Experiment: Antagonism of compound towards Opioid receptor mu 1 was determined using PL-017 in guinea pig ileum (GPI) smooth muscle contraction assays; d = agonist effect was observed
Assay type: functional, tissue-based
Details: not given

T2 sequence (P97266 whole entry): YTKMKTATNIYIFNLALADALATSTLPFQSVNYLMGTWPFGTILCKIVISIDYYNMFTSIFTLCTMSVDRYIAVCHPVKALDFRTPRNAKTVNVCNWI

| SMILES | pEC50 |
| --- | --- |
| CN1CC[C@]23c4c5ccc(O)c4O[C@H]2c2ncc(-c4ccccc4)cc2C[C@H]3[C@H]1C5 | 5.99 |

Organism: Mus musculus
Experiment: Antinociceptive effect was determined by the ability to exhibit 80% reduction of naloxone induced sensitivity; No
Assay type: functional, organism-based
Details: not given

| SMILES | Activity |
| --- | --- |
| CN1CC[C@]23c4c5ccc(O)c4O[C@H]2c2ncccc2C[C@H]3[C@H]1C5 | inactive |
| CN1CC[C@]23c4c5ccc(O)c4O[C@H]2c2ncc(-c4ccccc4)cc2C[C@@]3(O)[C@H]1C5 | inactive |

Biological target: Delta-type opioid receptor (Rattus norvegicus, UniProt P33533)
Experiment: Binding affinity at opioid receptor delta 1 by displacement of [3H]DADLE in rat brain membrane
Assay type: cell membranes
Details: not given

Delta-type opioid receptor, sequence (P33533 whole entry): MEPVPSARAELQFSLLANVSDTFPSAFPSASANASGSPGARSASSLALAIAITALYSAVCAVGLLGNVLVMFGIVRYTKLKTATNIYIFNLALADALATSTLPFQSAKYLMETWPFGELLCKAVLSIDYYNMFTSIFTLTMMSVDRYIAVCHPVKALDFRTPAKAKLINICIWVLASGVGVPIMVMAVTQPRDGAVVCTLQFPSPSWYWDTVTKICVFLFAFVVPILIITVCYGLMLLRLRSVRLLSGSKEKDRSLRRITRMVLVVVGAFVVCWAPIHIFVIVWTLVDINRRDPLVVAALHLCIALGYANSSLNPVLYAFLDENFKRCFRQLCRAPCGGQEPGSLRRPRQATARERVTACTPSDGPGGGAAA

| SMILES | pKi |
| --- | --- |
| COc1ccc2c3c1O[C@H]1c4ncc(-c5ccccc5)cc4C[C@@]4(O)[C@@H](C2)N(C)CC[C@]314 | 7.47 |

System: Mus musculus
Experiment: Analgesic activity was calculated at time of peak drug effect when administered (icv) in mouse warm-water tail withdrawal assay
Assay type: functional
Details: not given
Method in brief: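 Male ICR mice dosed icv (5 µL; water or 100% DMSO) under light ether anaesthesia. 55 °C warm-water tail withdrawal read at 10-180 min, cutoff 10 s. %MPE = 100 × (test − control)/(cutoff − control). A50 and 95% CI taken at peak effect by linear regression.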

| SMILES | A50 [nM] |
| --- | --- |
| CN1CC[C@]23c4c5ccc(O)c4O[C@H]2c2ncccc2C[C@@]3(O)[C@H]1C5 | 67.1 |

Biological target: Mu-type opioid receptor (Cavia porcellus) (UniProt P97266)
Details: Ileum, filed as agonist

Mu-type opioid receptor (Cavia porcellus), sequence (P97266 whole entry): as the sequence (P97266 whole entry) above

| SMILES | Ke |
| --- | --- |
| CN1CC[C@]23c4c5ccc(O)c4O[C@H]2c2ncccc2C[C@H]3[C@H]1C5 | Agonist |

Biological target: Delta-type opioid receptor (Mus musculus) (UniProt P32300)
Experiment: Agonist activity by the max response towards opioid receptor delta 1 induced contractions in mouse vas deferens (MVD) smooth muscle contraction assays
Assay type: functional, tissue-based
Details: not given
Method in brief: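 Electrically stimulated MVD (male ICR mice, 25-40 g) and GPI longitudinal muscle myenteric plexus strips (male Hartley guinea pigs, 250-500 g). Baths held 37 °C oxygenated Krebs bicarbonate (Mg-free for MVD), tension 1 g GPI / 0.5 g MVD. Stimulation 0.1 Hz, 0.4 ms pulses (2 ms MVD), supramaximal voltage. […] IC50 from two to four tissues by nonlinear least squares.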

Delta-type opioid receptor (Mus musculus), sequence (P32300 whole entry): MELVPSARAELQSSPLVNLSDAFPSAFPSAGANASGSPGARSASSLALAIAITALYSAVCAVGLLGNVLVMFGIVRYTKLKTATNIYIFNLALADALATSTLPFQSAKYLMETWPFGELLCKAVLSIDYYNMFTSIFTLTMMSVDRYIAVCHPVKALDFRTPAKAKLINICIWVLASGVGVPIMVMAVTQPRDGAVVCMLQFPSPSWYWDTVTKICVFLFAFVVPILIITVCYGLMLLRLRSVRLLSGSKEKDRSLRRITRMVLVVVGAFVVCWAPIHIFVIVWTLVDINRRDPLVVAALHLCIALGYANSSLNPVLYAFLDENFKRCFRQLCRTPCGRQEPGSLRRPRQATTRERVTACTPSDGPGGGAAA

| SMILES | Response [%] |
| --- | --- |
| CN1CC[C@]23c4c5ccc(O)c4O[C@H]2c2ncccc2C[C@@]3(O)[C@H]1C5 | 49 |

Biological target: Opioid receptors; mu & delta (Rattus norvegicus) (UniProt P33533+P33535)
Experiment: Selectivity given as ratio of mu receptor to delta receptor
Assay type: protein assay
Details: not given

Opioid receptors; mu & delta (Rattus norvegicus), sequence (P33533 whole entry, looked up): as the sequence (P33533 whole entry) above
Opioid receptors; mu & delta (Rattus norvegicus), sequence (P33535 whole entry, looked up): as the sequence (P33535 whole entry) above

| SMILES | Ratio |
| --- | --- |
| COc1ccc2c3c1O[C@H]1c4ncc(-c5ccccc5)cc4C[C@@]4(O)[C@@H](C2)N(C)CC[C@]314 | 26 |
| CN1CC[C@]23c4c5ccc(O)c4O[C@H]2c2ncccc2C[C@@]3(O)[C@H]1C5 | 0.4 |
| CN1CC[C@]23c4c5ccc(O)c4O[C@H]2c2ncc(-c4ccccc4)cc2C[C@H]3[C@H]1C5 | 13 |
| CN1CC[C@]23c4c5ccc(O)c4O[C@H]2c2ncccc2C[C@H]3[C@H]1C5 | 1.6 |
| CN1CC[C@]23c4c5ccc(O)c4O[C@H]2c2ncc(-c4ccccc4)cc2C[C@@]3(O)[C@H]1C5 | 9 |

Biological target: T2, Mu-type opioid receptor
Experiment: Apparent binding affinity of compound was determined by antagonism towards Opioid receptor mu 1 in [35S]GTP-gamma-S, binding assay in guinea pig caudate
Assay type: functional
Details: not given

| SMILES | pKi |
| --- | --- |
| CN1CC[C@]23c4c5ccc(O)c4O[C@H]2c2ncccc2C[C@@]3(O)[C@H]1C5 | < 6.00 |
| CN1CC[C@]23c4c5ccc(O)c4O[C@H]2c2ncc(-c4ccccc4)cc2C[C@H]3[C@H]1C5 | < 6.00 |
| CN1CC[C@]23c4c5ccc(O)c4O[C@H]2c2ncccc2C[C@H]3[C@H]1C5 | < 6.00 |
| CN1CC[C@]23c4c5ccc(O)c4O[C@H]2c2ncc(-c4ccccc4)cc2C[C@@]3(O)[C@H]1C5 | < 6.00 |

Biological target: T2, Mu-type opioid receptor
Experiment: Inhibitory concentration for inhibition of Opioid receptor mu 1 induced contractions in guinea pig ileum (GPI) smooth muscle assays
Assay type: functional, tissue-based
Details: not given
Method in brief: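 Electrically stimulated MVD (male ICR mice, 25-40 g) and GPI longitudinal muscle myenteric plexus strips (male Hartley guinea pigs, 250-500 g). Baths held 37 °C oxygenated Krebs bicarbonate (Mg-free for MVD), tension 1 g GPI / 0.5 g MVD. Stimulation 0.1 Hz, 0.4 ms pulses (2 ms MVD), supramaximal voltage. IC50 from two to four tissues by nonlinear least squares.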

| SMILES | pIC50 |
| --- | --- |
| CN1CC[C@]23c4c5ccc(O)c4O[C@H]2c2ncccc2C[C@@]3(O)[C@H]1C5 | 6.28 |
| CN1CC[C@]23c4c5ccc(O)c4O[C@H]2c2ncc(-c4ccccc4)cc2C[C@H]3[C@H]1C5 | 7.01 |
| CN1CC[C@]23c4c5ccc(O)c4O[C@H]2c2ncccc2C[C@H]3[C@H]1C5 | 7.17 |
| CN1CC[C@]23c4c5ccc(O)c4O[C@H]2c2ncc(-c4ccccc4)cc2C[C@@]3(O)[C@H]1C5 | 6.68 |

Organism: Cavia porcellus
Experiment: Selectivity given as ratio of kappa receptor to delta receptor
Details: not given

| SMILES | Ratio |
| --- | --- |
| COc1ccc2c3c1O[C@H]1c4ncc(-c5ccccc5)cc4C[C@@]4(O)[C@@H](C2)N(C)CC[C@]314 | > 294 |
| CN1CC[C@]23c4c5ccc(O)c4O[C@H]2c2ncccc2C[C@@]3(O)[C@H]1C5 | 15 |
| CN1CC[C@]23c4c5ccc(O)c4O[C@H]2c2ncc(-c4ccccc4)cc2C[C@H]3[C@H]1C5 | 43 |
| CN1CC[C@]23c4c5ccc(O)c4O[C@H]2c2ncccc2C[C@H]3[C@H]1C5 | 8 |
| CN1CC[C@]23c4c5ccc(O)c4O[C@H]2c2ncc(-c4ccccc4)cc2C[C@@]3(O)[C@H]1C5 | 124 |

Biological target: Delta-type opioid receptor (Mus musculus) (UniProt P32300)
Details: Vas deferens; filed as agonist

| SMILES | Ke |
| --- | --- |
| CN1CC[C@]23c4c5ccc(O)c4O[C@H]2c2ncc(-c4ccccc4)cc2C[C@@]3(O)[C@H]1C5 | Agonist |

Organism: Mus musculus
Experiment: Antinociceptive effect was determined at 100 nM in mouse
Assay type: functional
Details: not given

| SMILES | Activity [%] |
| --- | --- |
| CN1CC[C@]23c4c5ccc(O)c4O[C@H]2c2ncc(-c4ccccc4)cc2C[C@H]3[C@H]1C5 | 48 |
| CN1CC[C@]23c4c5ccc(O)c4O[C@H]2c2ncccc2C[C@H]3[C@H]1C5 | 75 |
| CN1CC[C@]23c4c5ccc(O)c4O[C@H]2c2ncc(-c4ccccc4)cc2C[C@@]3(O)[C@H]1C5 | 64 |

Biological target: Mu-type opioid receptor (Cavia porcellus) (UniProt P97266)
Details: not given

| SMILES | Ke |
| --- | --- |
| CN1CC[C@]23c4c5ccc(O)c4O[C@H]2c2ncc(-c4ccccc4)cc2C[C@H]3[C@H]1C5 | inactive |

Biological target: T1, Kappa-type opioid receptor
Experiment: Agonistic activity towards Opioid receptor kappa 1 was determined in [35S]GTP-gamma-S, binding assay in guinea pig caudate; g = not active as an agonist
Assay type: functional
Details: not given
Method in brief: (§1)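 Guinea pig caudate membranes (10-20 µg protein) incubated 3 h at 22 °C in Tris-HCl pH 7.4 containing 100 mM NaCl, 10 mM MgCl2, 1 mM EDTA, 100 µM GDP and 0.05-0.1 nM [35S]GTP-γ-S, then filtered and counted. Nonspecific binding defined with 10 µM GTP-γ-S. Site isolation used CTAP, nor-BNI, NTI or TIPP. […] Three experiments pooled; logistic fit.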

| SMILES | EC50 |
| --- | --- |
| CN1CC[C@]23c4c5ccc(O)c4O[C@H]2c2ncccc2C[C@@]3(O)[C@H]1C5 | Not Active |
| CN1CC[C@]23c4c5ccc(O)c4O[C@H]2c2ncccc2C[C@H]3[C@H]1C5 | Not Active |
| CN1CC[C@]23c4c5ccc(O)c4O[C@H]2c2ncc(-c4ccccc4)cc2C[C@@]3(O)[C@H]1C5 | Not Active |

Biological target: Delta-type opioid receptor (Mus musculus) (UniProt P32300)
Details: Vas deferens; filed as agonist
Remark: another data set of the same source

| SMILES | Ke |
| --- | --- |
| CN1CC[C@]23c4c5ccc(O)c4O[C@H]2c2ncc(-c4ccccc4)cc2C[C@H]3[C@H]1C5 | Agonist |
| CN1CC[C@]23c4c5ccc(O)c4O[C@H]2c2ncccc2C[C@H]3[C@H]1C5 | Agonist |

Biological target: T1, Kappa-type opioid receptor
Experiment: Binding affinity at Opioid receptor kappa 1 by displacement of [3H]U-69593 in guinea pig brain membranes
Assay type: cell membranes, Membrane
Details: not given

| SMILES | pKi |
| --- | --- |
| COc1ccc2c3c1O[C@H]1c4ncc(-c5ccccc5)cc4C[C@@]4(O)[C@@H](C2)N(C)CC[C@]314 | < 5.00 |

Biological target: T2, Mu-type opioid receptor
Experiment: Agonistic activity towards Opioid receptor mu 1 was determined in [35S]GTP-gamma-S, binding assay in guinea pig caudate
Assay type: functional
Details: not given
Method in brief: as §1

| SMILES | EC50 |
| --- | --- |
| CN1CC[C@]23c4c5ccc(O)c4O[C@H]2c2ncc(-c4ccccc4)cc2C[C@H]3[C@H]1C5 | Not Active |

Same assay, conditions: read-out: EC50

| SMILES | pEC50 |
| --- | --- |
| CN1CC[C@]23c4c5ccc(O)c4O[C@H]2c2ncccc2C[C@@]3(O)[C@H]1C5 | 5.52 |
| CN1CC[C@]23c4c5ccc(O)c4O[C@H]2c2ncccc2C[C@H]3[C@H]1C5 | 5.52 |
| CN1CC[C@]23c4c5ccc(O)c4O[C@H]2c2ncc(-c4ccccc4)cc2C[C@@]3(O)[C@H]1C5 | 6.18 |

Biological target: Mu-type opioid receptor (Cavia porcellus) (UniProt P97266)
Details: Ileum, filed as agonist
Remark: another data set of the same source

| SMILES | Ke |
| --- | --- |
| CN1CC[C@]23c4c5ccc(O)c4O[C@H]2c2ncc(-c4ccccc4)cc2C[C@@]3(O)[C@H]1C5 | Agonist |
